Experimental data from different studies.
Lines come from different studies, so protocols differ.
CYP2C19: Cytochrome P450 2C19 (CYP2C19, Homo sapiens, UniProt P33261)

| SMILES | target or system | assay | system | setting | measurement | value |
| --- | --- | --- | --- | --- | --- | --- |
| COC(=O)C1CCN(C(=O)c2ccc(N(C)Cc3cnc4nc(N)nc(N)c4n3)cc2)CC1 | CYP2C19 | enzyme activity, inhibitor, luciferase |  | 10 µM | inhibition | -29.4% |
| Cl.Cl.O=C(CCN1CCCCC1)c1ccc(-c2ccc(C(=O)CCN3CCCCC3)cc2)cc1 |  |  | Sprague-Dawley rat, plasma | oral, 50 mg/kg | Tmax | 0.65 h |
| O=C[C@H](C[C@@H]1CCNC1=O)NC(=O)[C@H](CC1CCCCC1)NC(=O)c1cc2ccccc2[nH]1 |  |  | dog, plasma | intravenous, 4 mg/kg | Cmax | 9770 µg/mL |
| N=c1c2c(-c3ccccc3)c(-c3ccccc3)n(Cc3ccccc3)c2ncn1[C@H]1CC[C@H](O)CC1 |  |  | male beagle dog, plasma | intravenous, 0.5 mg/kg, single dose | clearance | 1.2 mL/min/kg |
| CC(C)C[C@H](NC(=O)[C@@H](NC(=O)/C=C/c1ccccc1F)C(C)C)C(=O)N[C@H](C=O)C[C@@H]1CCCNC1=O | A549 | cell growth or viability, MTT |  | 24 h | CC50 | > 100 µM |
| O=S(=O)([O-])c1cccc(P(c2ccccc2)c2ccccc2)c1.[Na+] | NIH3T3 | cell growth or viability, resazurin |  | 18 h | CC50 | 189 µg/mL |
| CC(C)C[C@H](NC(=O)[C@@H](NC(=O)c1ccc(Cl)cc1)C(C)C)C(=O)N[C@H](C=O)C[C@@H]1CCCNC1=O | A549 | cell growth or viability, MTT |  | 24 h | CC50 | > 100 µM |
| Cc1ncc2n1-c1ccc(Cl)cc1C(c1ccccc1F)=NC2 |  | metabolic stability | beagle dog, hepatocytes | 1 µM, 4 h | compound remaining | 3% |
| CC(C)C[C@H](NC(=O)[C@@H](NC(=O)c1ccoc1)C(C)C)C(=O)N[C@H](C=O)C[C@@H]1CCCNC1=O | A549 | cell growth or viability, MTT |  | 24 h | CC50 | > 100 µM |
| COC(=O)C1CCN(C(=O)c2ccc(NCc3cnc4nc(N)nc(N)c4n3)cc2)CC1 | CYP2C19 | enzyme activity, inhibitor, luciferase |  | 10 µM | inhibition | -23.4% |
| C[C@H](NC(=O)/C=C/c1ccccc1)C(=O)N[C@H](C=O)C[C@@H]1CCCNC1=O | A549 | cell growth or viability, MTT |  | 24 h | CC50 | > 100 µM |
| CC(C)(C)NC(=O)N[C@H](C(=O)N1C[C@H]2[C@@H]([C@H]1C(=O)NC(CC1CCC1)C(=O)C(N)=O)C2(C)C)C(C)(C)C (stereo partly drawn) | A549 | cell growth or viability, neutral red |  | 48 h | CC50 | > 100 µM |
| COC(=O)C(NC(=O)c1cn(CCCCCF)c2ccccc12)C(C)(C)C (stereo not drawn) |  |  | male Sprague-Dawley rat, plasma | subcutaneous, 200 µg/kg | Tmax | 2.83 h |
| CN1CCCCC1Cn1cc(C(=O)c2cc([N+](=O)[O-])ccc2I)c2ccccc21 (racemic) |  |  | mouse, plasma | intravenous, 25 mg/kg | C0 | 6 µg/mL |
| CCOC(=O)[C@@](C)(O)[C@@H]1C[C@@H](CO[Si](c2ccccc2)(c2ccccc2)C(C)(C)C)O[C@H]1n1cc(F)c(=O)[nH]c1=O | A549 | cell growth or viability, MTT |  | 42 h | CC50 | 236 µM |
| COc1cc2c(c(OC)c1OC)-c1ccc(OC)c(=O)cc1[C@@H](NC(C)=O)CC2 | HFF-1 | cell growth or viability, resazurin |  | 72 h | CC50 | 0.024 µM |
| CC(C)C[C@H](NC(=O)[C@H](CC1CCCCC1)NC(=O)/C=C/c1ccccc1)C(=O)N[C@H](C=O)C[C@@H]1CCCNC1=O | A549 | cell growth or viability, MTT |  | 24 h | CC50 | > 100 µM |
| CCC[C@@](N)(CO)CCc1ccc(OCCCCCC(C)C)cc1 |  |  | dog, plasma | oral, 2.5 mg/kg | Cmax | 69.2 nM |
